Kir21 inh = inhibitors of mouse Kir2.1 inward-rectifier potassium channel. Inward rectifier potassium channel 2 (Mus musculus), P35561. HEK293-Kir2.1, FluxOR thallium flux fluorescence; stronger effect = lower value. B-score at 10 µM. 310,000 compounds, 0.85% hits. AID 1672, 2009;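 active means fluorescence ratio B-score at or below minus 3 SD of library scores, with starting-brightness B-score within 2 SD, cut at about -4.2 in these data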;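 further: channel flux triggered by added potassium and thallium sulfate stimulus; B-score of peak minus minimum fluorescence over baseline after thallium stimulus; more negative B-score means stronger Kir2.1 block with less thallium influx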
KCNQ1 inh = inhibitors of human KCNQ1 channel, primary screen, cell-based, thallium flux, high-throughput. Potassium voltage-gated channel subfamily KQT member 1 (Homo sapiens), P51787. CHO-K1 KCNQ1, FluxOR thallium flux fluorescence; stronger effect = higher value. B-score at 10 µM. 310,000 compounds, 1.3% hits. AID 2642, 2010;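 active means compounds whose thallium flux B-score, printed positive for inhibition, exceeds three library SD while starting fluorescence stays within three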;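 further: channel opened by potassium depolarization with thallium stimulus after 20 min compound exposure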
hERG rescue = hERG rescue from dofetilide block, primary screen, cell-based, CHO-hERG, FluxOR thallium flux, dofetilide IC70. Voltage-gated inwardly rectifying potassium channel KCNH2 (Homo sapiens), Q12809. dofetilide IC70 present. activation (rescue from dofetilide block), less the hit threshold, % at 10 µM. 310,000 compounds, 0.51% hits. AID 1511, 2009;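 active means activation above the mean of controls blocked by dofetilide plus 5 SD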;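 further: thallium influx through hERG after potassium depolarization seen as dye fluorescence rise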
KCNQ1 act = potentiators or activators of KCNQ1 channel, primary screen, cell-based, thallium flux, high-throughput; Potassium voltage-gated channel subfamily KQT member 1 (Homo sapiens), P51787; CHO-K1 KCNQ1, thallium flux FluxOR fluorescence; stronger effect = higher value; B-score at 10 µM; 310,000 compounds, 0.35% hits;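 active means fluorescence ratio B-score, a plate-corrected score, at least three library SD, with initial intensity B-score within 5 SD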
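Assay system: CHO-K1 cells stably expressing KCNQ1; Medium: assay buffer with matched DMSO; Also added: K+/Tl+ depolarizing stimulus; Dosing: single dose; Timing: dye 90 min, compound 20 min, room temperature; Measured by: kinetic FluxOR thallium fluorescence, 10-s 1-Hz baseline, 110-s post-stimulus read; Read-out: peak-minus-minimum fluorescence over initial fluorescence, negative-control normalized, B-scored.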
KCNK9 inh = KCNK9 potassium channel inhibitors, primary screen, HEK293 cells, thallium flux. Potassium channel subfamily K member 9 (Homo sapiens), Q9NPC2. FluxOR thallium flux fluorescence; stronger effect = lower value. B-score at 10 µM. 310,000 compounds, 1.2% hits;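 active means ratio B-score over 3 SD below the library mean, with starting fluorescence within 5 SD of its mean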;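 further: negative B-score means less thallium flux so channel inhibition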
KCNK3 inh = human KCNK3 channel inhibitors, primary screen, CHO cells, FluxOR thallium flux, B-score; Potassium channel subfamily K member 3 (Homo sapiens), O14649; 340,000 compounds, 0.84% hits; FluxOR fluorescence; stronger effect = lower value; AID 602410, 2012; B-score at 10 µM;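 active means B-score under library mean minus 4 SD, starting fluorescence ratio at most library mean plus 5 SD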;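 further: more negative B-score means stronger inhibition of thallium flux through KCNK3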
KCNK9 inh conf = KCNK9 potassium channel inhibitors, confirmation, HEK293 cells, thallium flux, duplicate | inhibition, % at 10 µM | 4,900 compounds, 43% hits | AID 492992, 2010 | shares compounds with KCNK9 inh | FluxOR thallium flux fluorescence;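 active means thallium signal inhibited by more than 5 SD of the compound-free buffer control wells, on both duplicate plates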
Kir21 sel = mouse Kir2.1 channel inhibition, confirmation, selectivity assay for KCNK9 modulator project, cell-based, HEK293, thallium flux; shares compounds with KCNK9 inh; Kir2.1 cells, FluxOR thallium flux fluorescence; inhibition, % at 10 µM; 4,900 compounds, 4% hits; AID 492993, 2010;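 active means thallium signal drop more than 5 SD beyond the mean of the no-compound control wells, seen in both duplicate plates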;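 further: signal is fluorescence rise after thallium addition divided by baseline fluorescence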
KCNK9 uninduced = thallium flux in non-induced HEK293 cells, confirmation, counter-screen for KCNK9 inhibitor project, cell-based, second counter screen, non-induced KCNK9-HEK293; shares compounds with KCNK9 inh; FluxOR thallium flux; inhibition, % at 10 µM; 4,900 compounds, 40% hits;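 active means thallium signal drop beyond 5 SD of the untreated control mean, on both duplicate plates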
KCNK3 inh conf = retest of human KCNK3 channel inhibitors, confirmation, CHO cells, FluxOR thallium flux, triplicate; shares compounds with KCNK3 inh; FluxOR fluorescence; 0% buffer, 100% carvedilol maximal block; ratio percent of control, % at 10 µM; 2,400 compounds, 99% hits; AID 651638, 2012;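 active means ratio percent of control, averaged over triplicates, above buffer control mean plus 5 SD, cut at about 64% in these data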;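 further: ratio is the fluorescence rise from min to max over baseline after thallium stimulus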
KCNK3 uninduced = thallium flux inhibition in non-induced cells, primary screen, counter-screen for KCNK3 inhibitor project, cell-based, non-induced KCNK3 line, FluxOR thallium, triplicate; 2,400 compounds, 40% hits; AID 651747, 2012; non-induced KCNK3 parental cells; stronger effect = lower value; thallium flux ratio (lower = more inhibition) at 10 µM; shares compounds with KCNK3 inh;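 active means thallium flux ratio, averaged over three wells, more than 5 SD below the buffer control mean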;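 further: host cells are CHO cells without KCNK3 induction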
Hits are given with their value; – = inactive; · = no result given. An excerpt weighted towards active compounds, which were near 3.7% of everything screened.

SMILES	Kir21 inh	KCNQ1 inh	hERG rescue	KCNQ1 act	KCNK9 inh	KCNK3 inh	KCNK9 inh conf	Kir21 sel	KCNK9 uninduced	KCNK3 inh conf	KCNK3 uninduced
C=CCn1c(C(C)NC(=O)c2cccc(C)c2)n[nH]c1=S (centres undefined)	–	–	–	–	–	–	·	·	·	·	·
CC(=O)N1CCN(C(=O)CNC(=O)c2ccc(C)s2)CC1	·	·	·	·	·	–	·	·	·	·	·
CC(Nc1nc(-c2ccccc2)nc2ccccc12)c1ccccc1 (centres undefined)	–	–	–	–	-8.9	-11	–	–	36%	102	–
O=C(Nc1cccc(NC(=O)c2c(F)cccc2F)n1)c1c(F)cccc1F	–	–	–	8	-11	-11	50%	–	30%	101	–
Cc1nn(Cc2ccccc2)c(Cl)c1C(=O)OCc1nnc(-c2ccc(Cl)cc2)o1	–	–	–	–	–	–	–	–	–	·	·
COc1cc2c(cc1OC)CN(c1ncccc1[N+](=O)[O-])CC2	–	–	–	–	–	–	·	·	·	·	·
Cc1ccc(S(=O)(=O)c2c(C)nn(C(C)(C)C)c2OC(=O)C(C)C)cc1	–	–	–	–	–	–	·	·	·	·	·
O=c1[nH]cnc2c1c(-c1ccccc1)cn2-c1cccc(Cl)c1	–	–	–	–	-12.7	–	51.5%	–	–	·	·
O=C(CNC(=O)Cc1ccccc1)NCc1cccc(C(F)(F)F)c1	–	–	–	–	–	–	·	·	·	·	·
c1ccc2oc(-c3csc(N4CCOCC4)n3)cc2c1	–	–	–	–	–	–	·	·	·	·	·
CCOC(=O)C1CCN(C(=O)COc2cc(C)c(Br)cc2C)CC1	–	–	–	–	–	-11	–	–	–	78	–
CCN(CC)CCNC(=O)c1ccc(NC(=O)/C=C/c2ccc3ccccc3n2)cc1	–	–	–	–	–	–	·	·	·	·	·
C=CCOC(=O)C1=C(C)NC(SCC)=C(C#N)C1c1ccc(Cl)cc1 (centres undefined)	–	9	–	–	-8.35	-8.75	–	–	40.0%	116.3	–
CCCCN(CCCC)c1nc(-c2ccncc2)nc2ccccc12	–	–	–	–	-9.1	-9.4	–	–	34%	68	–
Cc1cccc(Oc2cc(NC(=O)c3ccccc3)cc([N+](=O)[O-])c2)c1	–	6	–	–	-11.7	-11.6	64.0%	–	39.0%	133.0	0.149
C/C(=N\NC(=S)NCCc1ccccc1)c1ccc(Cl)cc1Cl	–	–	–	–	–	–	–	–	–	·	·
O=C(N/N=C/c1c(O)ccc2ccccc12)c1cccc(C(F)(F)F)c1	–	–	–	–	-9.29	-11.3	61.0%	46.0%	61.0%	159.0	0.0907
Cc1ccc(C)c(Nc2cc(C)nc(-c3ccccc3O)n2)c1	–	–	–	–	-9.4	-11	49%	–	40%	125	0.12
Cc1ccc(NC(=S)N(CCN2CCCCC2)Cc2ccco2)cc1Cl	–	–	–	–	-8.2	-10	–	–	26%	108	–
Cc1cccc(Nc2nc(C)nc3c2oc2ccccc23)c1	–	–	–	–	-8.8	-9	30%	–	26%	116	–
CC(C)N(Cc1nc(-c2ccc(Cl)cc2)no1)C(=O)C(c1ccccc1)c1ccccc1	–	–	–	–	-10	-9.9	55%	–	40%	129	0.13
Cc1cc(C)c(C)c(S(=O)(=O)Nc2ccccc2N2CCOCC2)c1C	·	·	·	·	·	–	·	·	·	·	·
CCC(CC)COC(=O)C(C#N)c1nc2ccccc2nc1N1CCOCC1 (centres undefined)	–	–	–	–	-16	-12	66%	–	49%	104	0.13
COc1nnc(-c2ccc(N3CCCCC3)c(NC(=O)C3CCCCC3)c2)c2ccccc12	–	12	–	–	-14.9	-11	51.5%	–	–	125.3	0.141
COc1ccc(-c2nc(SC)n(S(=O)(=O)c3ccccc3)n2)cc1	–	–	–	–	–	–	·	·	·	·	·
SMILES	Kir21 inh	KCNQ1 inh	hERG rescue	KCNQ1 act	KCNK9 inh	KCNK3 inh	KCNK9 inh conf	Kir21 sel	KCNK9 uninduced	KCNK3 inh conf	KCNK3 uninduced
COc1ccccc1CNS(=O)(=O)c1cc(-c2cc(C)no2)ccc1C(C)C	–	6	–	–	-11.1	-9.5	59.5%	–	37.5%	119.0	0.139
COc1ccc(-c2[nH]c(-c3ccc4c(c3)OCO4)nc2-c2ccccc2)cc1	–	11	–	–	-11	-10	56%	–	35%	154	0.11
COc1ccc(NC(=O)c2oc3ccccc3c2NC(=O)c2ccc3c(c2)OCO3)cc1	–	–	–	–	-10.9	-8.96	58.5%	–	–	87.7	–
COc1cc(Cl)ccc1OCc1cc(C(=O)N2C[C@H]3CC[C@H]2C3)no1	–	–	–	–	–	–	·	·	·	·	·
COC(=O)c1ccccc1NC(=O)CN(c1ccc(C)cc1)S(C)(=O)=O	–	–	–	–	–	–	·	·	·	·	·
Cn1cc(/C=N/n2cnc3sc4c(c3c2=O)CCCC4)c2ccccc21	–	–	–	–	–	–	–	–	–	·	·
CCN(Cc1ccccc1)C(=O)COc1ccccc1	–	–	–	–	–	–	·	·	·	·	·
CN(C)S(=O)(=O)c1ccc(Cl)c(NC(=O)CSc2nnnn2-c2ccc(O)cc2)c1	–	–	–	–	-12	-9	50%	–	28%	96	–
CCOC(=O)c1cnc2ccc(OC)cc2c1NCc1ccccc1	–	–	–	–	–	–	–	–	–	·	·

Screens deposited in PubChem BioAssay by Johns Hopkins Ion Channel Center.
